Measured values reported in ChEMBL document CHEMBL1145336, “1-aryl-3-(4-pyridine-2-ylpiperazin-1-yl)propan-1-one oximes as potent dopamine D4 receptor agonists for the treatment of erectile dysfunction” (J Med Chem, 2006).
Active and inactive are the calls of the source. The rule behind the calls is not given here.

Assays:
[1] = tested on: Rattus norvegicus; assay: Activity against penile erection in Wistar rat at 0.1 umol/kg, sc; assay type: functional
In short: (§1)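 Male Wistar rats, dosed subcutaneously, were weighed and adapted to a red-lit testing room for 60 min; experiments ran between 9:00 a.m. and 3:00 p.m. Erections were counted by direct observation for 60 min after dosing. The share of animals with one or more erections was reported as incidence (percent), n = 8-30 rats.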

[2] = target: T1, D(4) dopamine receptor (Homo sapiens, UniProt P21917); assay: Activity at human recombinant D4.4 receptor expressed in HEK293 cells by FLIPR assay; assay type: functional, cell-based
T1 sequence (P21917 whole entry): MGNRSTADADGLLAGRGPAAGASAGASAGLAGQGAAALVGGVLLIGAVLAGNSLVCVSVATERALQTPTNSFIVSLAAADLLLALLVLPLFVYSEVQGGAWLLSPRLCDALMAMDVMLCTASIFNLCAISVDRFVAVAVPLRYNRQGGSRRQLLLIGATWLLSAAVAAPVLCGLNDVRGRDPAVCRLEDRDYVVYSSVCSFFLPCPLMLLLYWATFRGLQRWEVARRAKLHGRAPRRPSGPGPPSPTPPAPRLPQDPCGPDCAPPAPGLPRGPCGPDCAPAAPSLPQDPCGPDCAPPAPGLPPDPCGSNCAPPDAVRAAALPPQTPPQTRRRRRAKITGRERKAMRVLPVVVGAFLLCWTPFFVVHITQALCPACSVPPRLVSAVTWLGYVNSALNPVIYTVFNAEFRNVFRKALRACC

[3] = target: T1, D(4) dopamine receptor; assay: Displacement of [3H]A-369508 from human recombinant D4.4 receptor expressed in HEK293 cell membrane; assay type: cell membranes
In short: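 Competition binding against the D4-selective agonist radioligand [3H]-A-369508, using membranes from HEK-293 cells engineered to express human D4.4. Mean values (SEM, n ≥ 4).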

[4] = target: T2, D(2) dopamine receptor (Homo sapiens, UniProt P14416); assay: Antagonist activity at human recombinant D2 receptor expressed in HEK293 cells by FLIPR assay; assay type: functional, cell-based
T2 sequence (P14416 whole entry): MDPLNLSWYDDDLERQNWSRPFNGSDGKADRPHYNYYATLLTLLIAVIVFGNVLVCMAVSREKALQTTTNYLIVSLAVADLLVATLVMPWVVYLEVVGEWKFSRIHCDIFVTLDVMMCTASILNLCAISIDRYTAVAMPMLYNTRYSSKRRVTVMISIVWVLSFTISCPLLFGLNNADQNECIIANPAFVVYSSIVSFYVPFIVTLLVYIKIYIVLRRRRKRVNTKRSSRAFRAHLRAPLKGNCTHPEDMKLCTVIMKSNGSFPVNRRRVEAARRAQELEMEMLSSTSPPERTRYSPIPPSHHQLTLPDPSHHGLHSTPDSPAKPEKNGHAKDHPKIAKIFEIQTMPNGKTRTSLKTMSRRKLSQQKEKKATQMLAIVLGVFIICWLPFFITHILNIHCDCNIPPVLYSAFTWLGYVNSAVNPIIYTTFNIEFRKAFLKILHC

[5] = target: T2, D(2) dopamine receptor; assay: Agonist activity at human recombinant D2 receptor expressed in HEK293 cells by FLIPR assay; assay type: functional, cell-based
In short: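 Calcium flux (FLIPR) in HEK-293 cells coexpressing recombinant human D2L with chimeric Gqo5. Efficacy is the maximal response relative to 10 µM dopamine (100%). EC50 is the concentration giving half-maximal stimulation. Values are means (SEM, n ≥ 3).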

[6] = target: T2, D(2) dopamine receptor; assay: Displacement of [125I]PIPAT from human recombinant D2L receptor expressed in HEK293 cells
[7] = tested on: Rattus norvegicus; assay: Activity against penile erection in Wistar rat at 0.3 umol/kg, sc; assay type: functional; in short: as §1
[8] = tested on: Rattus norvegicus; assay: Inhibition of (E)-1-(4-chlorophenyl)-3-(4-pyridin-2-ylpiperazin-1-yl)propan-1-one O-methyloxime-induced erectogenic effect in Wistar rat at 10 umol/kg, ip; assay type: functional, organism-based
[9] = tested on: Rattus norvegicus; assay: Inhibition of (E)-1-(4-chlorophenyl)-3-(4-pyridin-2-ylpiperazin-1-yl)propan-1-one O-methyloxime-induced erectogenic effect in Wistar rat at 3 umol/kg, ip; assay type: functional, organism-based
[10] = tested on: Rattus norvegicus; assay: Activity against penile erection in Wistar rat at 1.0 umol/kg, sc; assay type: functional; in short: as §1
[11] = Bioavailability in rat at 1 mg/kg, po; assay type: ADME, organism-based; conditions: in vivo
In short: (§2)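 Pharmacokinetics in rat and dog after a 1 mg/kg dose given subcutaneously or orally. Oral bioavailability (F, %), volume of distribution (Vβ, L/kg) and half-life (T1/2, h) were determined.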

[12] = tested on: Rattus norvegicus; assay: Volume of distribution in rat at 1 mg/kg, sc; assay type: ADME, organism-based; set-up: dose 1 mg/kg, route subcutaneous; conditions: in vivo; in short: as §2
[13] = tested on: Canis familiaris; assay: Volume of distribution in dog at 1 mg/kg, sc; assay type: ADME, organism-based, Canis lupus familiaris; set-up: dose 1 mg/kg, route subcutaneous; conditions: in vivo; in short: as §2
[14] = Half life in dog at 1 mg/kg, po; assay type: ADME, organism-based, Canis lupus familiaris; set-up: dose 1 mg/kg, route oral; conditions: in vivo; in short: as §2
[15] = Bioavailability in dog at 1 mg/kg, po; assay type: ADME, organism-based, Canis lupus familiaris; conditions: in vivo; in short: as §2
[16] = tested on: Rattus norvegicus; assay: Inhibition of (E)-1-(4-chlorophenyl)-3-(4-pyridin-2-ylpiperazin-1-yl)propan-1-one O-methyloxime-induced erectogenic effect in Wistar rat at 1 umol/kg, ip; assay type: functional, organism-based

Compound | EC50 [2] | Ki [3] | IC50 [4] | EC50 [5] | Ki [6] | further results
CN1CCc2cccc3c2[C@H]1Cc1ccc(O)c(O)c1-3 [APOMORPHINE] |  |  |  |  |  | Activity [1]: 85%
CO/N=C(/CCN1CCN(c2ccccn2)CC1)c1cccc(C#N)c1 | 27.5 nM | 20.1 nM | > 10000 nM | > 10000 nM | 125 nM | 
CO/N=C(\CCN1CCN(c2ccccn2)CC1)c1cc(F)cc(F)c1 | 37.2 nM | 110 nM | > 10000 nM | > 10000 nM | 132 nM | Activity [1]: 68%
CO/N=C(\CCN1CCN(c2ccccn2)CC1)c1cccc(Cl)c1 | 88.9 nM | 13.5 nM | > 10000 nM | > 10000 nM | 98.7 nM | 
Cc1cccc(C(=O)NCN2CCN(c3ccccc3C#N)CC2)c1 [PD-168,077] |  |  | > 10000 nM | > 10000 nM |  | Activity [7]: 79%
O=c1[nH]c2ccccc2n1CCCN1CCC(n2c(=O)[nH]c3cc(Cl)ccc32)CC1 |  |  |  |  |  | Activity [8]: inactive
N#CCO/N=C(\CCN1CCN(c2ccccn2)CC1)c1ccccc1 | 33 nM | 88 nM | > 10000 nM | > 10000 nM | 140 nM | 
CN1CCN(C2=Nc3cc(Cl)ccc3Nc3ccccc32)CC1 |  |  |  |  |  | Activity [9]: Active
CCO/N=C(\CCN1CCN(c2nccs2)CC1)c1ccccc1 | 81.8 nM | 168 nM | > 10000 nM | > 10000 nM | 257 nM | 
CO/N=C(\CCN1CCN(c2ccccn2)CC1)c1ccccc1C | 74 nM | 11.4 nM | > 10000 nM | > 10000 nM | 112 nM | 
CO/N=C(/CCN1CCN(c2ccccn2)CC1)c1ccc(F)cc1 | 13.6 nM | 53.3 nM | > 10000 nM | > 10000 nM | 221 nM | 
CO/N=C(\CCN1CCN(c2ccccn2)CC1)c1ccc(F)cc1 | 48.8 nM | 14.2 nM | > 10000 nM | > 10000 nM | 168 nM | Activity [7]: 50%
CO/N=C(\CCN1CCC(c2ccccn2)CC1)c1ccc(Cl)cc1 | 195 nM | 134 nM | > 10000 nM | > 10000 nM | 25.3 nM | 
CO/N=C(\CCN1CCN(c2ccccn2)CC1)c1ccc(F)c(Cl)c1 | 148 nM | 71.2 nM | > 10000 nM | > 10000 nM | 171 nM | Activity [10]: 85%; bioavailability [11]: 18.6%; Vbeta [12]: 8.2 L/kg; Vbeta [13]: 3.8 L/kg; half-life [14]: 6.1 h; bioavailability [15]: 42.9%
CO/N=C(/CCN1CCN(c2ccccn2)CC1)c1cccnc1 | 33.3 nM | 130 nM | > 10000 nM | > 10000 nM | 1820 nM | 
CO/N=C(/CCN1CCN(c2ccccn2)CC1)c1ccc(Cl)c(C)c1 | 98 nM | 11.6 nM | > 10000 nM | > 10000 nM | 60.9 nM | 
CO/N=C(/CCN1CCN(c2ccccn2)CC1)c1cccc(C)c1 | 61 nM | 32.1 nM | > 10000 nM | > 10000 nM | 68 nM | 
CO/N=C(\CCN1CCN(c2ccccn2)CC1)c1ccc(C)c(C)c1 | 108 nM | 27.5 nM | > 10000 nM | > 10000 nM | 137 nM | Activity [1]: 68%
O=C(CCCN1CCC(O)(c2ccc(Cl)cc2)CC1)c1ccc(F)cc1 |  |  |  |  |  | Activity [16]: Active
CO/N=C(/c1ccc(Cl)cc1)C(CNOC)CN1CCN(c2ccccn2)CC1 (stereo unspecified) | 206 nM | 120 nM | > 10000 nM | > 10000 nM | 164 nM | 
